“Also recorded” adds a separate entry of the source. Read-outs that look alike come from different tables or passages of the source.
Experiments:
[1] = tested on: L. donovani DD8 promastigotes; assay: Selection of resistant parasites under increasing drug pressure; type: cell-based, Leishmania donovani
Outline: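 DD8 promastigotes were cultured under gradually increasing concentrations of each drug, starting at a sublethal level, to select resistant strains. Resistance was confirmed with the promastigote viability assay.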

[2] = tested on: THP-1 cells; assay: Macrophage; type: cell-based, human; conditions: vs L. donovani DD8 intracellular amastigotes
[3] = tested on: L. donovani MHOM/IN/80/DD8 intracellular amastigotes; assay: L. donovani MHOM/IN/80/DD8 intracellular amastigote assay; type: cell-based, Leishmania donovani; conditions: for IC50: Leishmania donovani, THP-1, 96 h, read-out: IC50 (µM) [mean ± SD]
Outline: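 THP-1 cells: 12,500/well, 25 ng/mL PMA, 24 h at 37 °C. PMA washed off; cells rested 48 h. Infected with metacyclic promastigotes from 7-day culture (host:parasite 1:2.5) for 24 h, then free parasites washed off. Test compound 80–0.004 μM (0.4% DMSO), 96 h. PFA fixation, SYBR green/CellMask stain. Infected cells normalized to 1 μM amphotericin B and 0.4% DMSO. Sigmoidal IC50, two independent experiments.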

[4] = tested on: Leishmania donovani promastigotes; conditions: cited from earlier work
[5] = tested on: L. donovani DD8 promastigotes; assay: Determination of the cidal action of compounds; type: cell-based, Leishmania donovani; conditions: after 24 h incubation
Outline: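 DD8 promastigotes from two cultures in separate M199 media (N = 2) seeded at 5 × 10^5 parasites/mL. Test compound added; cell numbers counted at each time point. Absence of cells at a concentration was scored as cidal.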

[6] = tested on: cytokines IL-10, IL-4, TGFβ, IFN-γ, IL-17 and TNFα; assay: Relative expression of cytokines by qPCR in hamster spleen and liver; type: in vivo, golden hamsters (Mesocricetus auratus); conditions: for TGF-β expression: compared to untreated (UTG)
Outline: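 Hamsters in chronic infection (~60 days) treated 10 consecutive days: vehicle (0.5% carboxymethyl cellulose, oral), GLU 50 mg/kg/day ip, or test compound. Spleen/liver RNA reverse-transcribed; TaqMan qPCR normalized to hamster microglobulin at equal cDNA input; water as negative control. Cycling: 50 °C 2 min, 95 °C 10 min, 40 × (95 °C 15 s, 60 °C 1 min).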

[7] = tested on: HEK-293 cells; assay: HEK-293 resazurin viability assay; type: cell-based, human; conditions: vs L. donovani DD8 intracellular amastigotes, 96 h incubation
[8] = tested on: L. infantum chagasi (MHOM/BR/1972/BH46); assay: In vivo L. infantum chagasi chronic hamster model, parasite load by qPCR; parameters: species or system golden hamsters (Mesocricetus auratus); conditions: for average number of amastigotes in the liver / average number of amastigotes in the spleen: group average
[9] = tested on: miltefosine resistant L. donovani DD8 promastigotes; assay: Activity on miltefosine resistant parasites, promastigote assay; type: cell-based, Leishmania donovani
Outline: (§1)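 Resistant DD8 promastigote lines were raised by culture under gradually increasing drug concentrations, starting sublethal. Resistant clones were then tested alongside the wild-type strain in the resazurin promastigote viability assay.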

[10] = tested on: L. infantum chagasi (MHOM/BR/1972/BH46); assay: Histopathological analysis of hamster liver and spleen; type: in vivo, golden hamsters (Mesocricetus auratus); conditions: infected hamsters, 10 mg/kg/day oral
[11] = tested on: miltefosine resistant L. donovani DD8 intracellular amastigotes; assay: Activity on miltefosine resistant parasites, intracellular amastigote assay; type: cell-based, Leishmania donovani
Outline: (§2)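 Drug-selected resistant DD8 promastigotes were used to infect PMA-differentiated THP-1 cells. Test compound activity was assessed in the intracellular amastigote assay and compared with the wild-type strain.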

[12] = tested on: amphotericin B resistant L. donovani DD8 intracellular amastigotes; assay: Activity on amphotericin B resistant parasites, intracellular amastigote assay; type: cell-based, Leishmania donovani
Outline: as §2

[13] = tested on: L. donovani MHOM/SD/62/1S-CL2D, LdBOB intracellular amastigotes; assay: L. donovani MHOM/SD/62/1S-CL2D, LdBOB intracellular amastigote assay; type: cell-based, Leishmania donovani; conditions: for IC50: Leishmania donovani, 72 h, read-out: IC50 (µM) [mean ± SD]; for fold difference in activity between L. donovani DD8 and LdBOB: intracellular amastigote 72 h assay; for Selectivity THP-1 cells: vs L. donovani LdBOB intracellular amastigotes, 72 h incubation
[14] = tested on: L. donovani DD8 promastigotes; assay: Time to kill assay; type: cell-based; conditions: Leishmania donovani, read-out: IC50, time to kill, promastigotes
Outline: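 Time-kill: DD8 promastigotes exposed to test compound for 24, 48, 72 or 96 h in the promastigote viability assay. 14-point concentration series from 40 µM top; IC50 calculated at each exposure time.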

[15] = tested on: amphotericin B resistant L. donovani DD8 promastigotes; assay: Activity on amphotericin B resistant parasites, promastigote assay; type: cell-based, Leishmania donovani
Outline: as §1

[16] = Distribution coefficient estimation using chromatography; type: physicochemical; conditions: pH 7.4
Outline: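 LogD estimated at pH 7.4 by gradient HPLC, correlating retention against standards of known partition coefficient.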

[17] = tested on: L. donovani DD8 intracellular amastigotes; assay: Time to kill assay; type: cell-based; conditions: Leishmania donovani, 24 h, read-out: IC50, time to kill, intracellular amastigotes
Outline: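 Intracellular L. donovani amastigotes were exposed to test compound for 24, 48 or 72 h, with amphotericin B and miltefosine as reference drugs. A 14-point concentration–response series started at 40 µM, and an IC50 was derived for each exposure time. Other conditions followed the paper's intracellular amastigote assay.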

[18] = tested on: L. tropica, L. aethiopica, L. mexicana, L. panamensis and L. donovani; conditions: read-out: EC50 values obtained for miltefosine; varied between species; cited from earlier work
[19] = tested on: L. donovani; conditions: read-out: mean IC50; L. donovani DD8; cited from earlier work
[20] = BZ1, BZ1-I 10 mg/kg/day oral, GLU 50 mg/kg/day i.p.
[21] = BZ1, BZ1-I 10 mg/kg/day oral, GLU 50 mg/kg/day i.p., 10 days
[22] = L. donovani DD8 intracellular amastigote assay (96 h)

C[C@@H]1[C@H](O)[C@@H](C)/C=C/C=C/C=C/C=C/C=C/C=C/C=C/[C@H](O[C@@H]2O[C@H](C)[C@@H](O)[C@H](N)[C@@H]2O)C[C@@H]2O[C@](O)(C[C@@H](O)C[C@@H](O)[C@H](O)CC[C@@H](O)C[C@@H](O)CC(=O)O[C@H]1C)C[C@H](O)[C@H]2C(=O)O [Amphotericin B, reference compound]
concentration withstood by resistant clones ([1]; after 428 days): 0.42 µM
Selectivity THP-1 cells ([2]; 96 h incubation): 10.24
IC50 [3]: 0.2 ± 0.02 µM
resistance generated [4]: 20 fold
concentration at which no viable promastigotes were observed [5]: 0.33 µM

CCOc1ccc(Nc2c3c(nc4ccccc24)CCC3)cc1 [BZ1, N-(4-Ethoxyphenyl)-2,3-dihydro-1H-cyclopenta[b]quinolin-9-amine]
concentration withstood by resistant clones ([1]; after 428 days): 11 µM
TNF-α expression ([6]; compared to GLU and untreated, liver and spleen samples): significant downregulation
TGF-β expression [6]: significantly downregulated; also recorded: decreased expression of TGF-β
IL-4 expression ([6]; compared to untreated, spleen and liver samples): significantly downregulated
IL-17 expression ([6]; liver samples, compared to GLU): significant downregulation
Selectivity HEK-293 cells [7]: > 33
Selectivity THP-1 cells ([2]; 72 h incubation): >25.64
Selectivity THP-1 cells ([2]; 96 h incubation): >33.89
in vivo toxicity in the hamster VL model ([8]; 10 mg/kg/day oral, 10 days): does not exhibit in vivo toxicity
parasite burden reduction in spleen [8, 20]: 98.56%
average number of amastigotes in the liver [8, 21]: 3020 g⁻¹
average number of amastigotes in the spleen [8, 21]: 25400 g⁻¹
activity against miltefosine resistant strain compared to wild-type [9]: no significant difference
histopathological findings, liver [10]: inflammatory nodules in the hepatic parenchyma, lymph histiocytic inflammatory infiltrate in the portal space forming nodules
histopathological findings, spleen [10]: increase of macrophages in the red pulp forming nodular aggregates and granulomas
activity against miltefosine resistant strain compared to wild-type [11]: no significant difference
activity against amphotericin B resistant strain compared to wild-type [12]: no significant difference
fold greater activity than miltefosine [3, 22]: 5 fold
fold lower in vitro activity than amphotericin B [3, 22]: ~ 3 fold
IC50 [3]: 0.59 ± 0.13 µM
IC50 [13]: 4.4 ± 0.12 µM
fold difference in activity between L. donovani DD8 and LdBOB [13]: 5 fold
Selectivity THP-1 cells [13]: >11.76
IC50 ([14]; 24 h): 4310 ± 220 nM
IC50 ([14]; 48 h): 2370 ± 740 nM
activity against amphotericin B resistant strain compared to wild-type [15]: no significant difference
chromatographic logD [16]: 5
concentration at which no viable promastigotes were observed [5]: 6.66 µM

c1ccc(Oc2ccc(Nc3c4c(nc5ccccc35)CCC4)cc2)cc1 [BZ1-I, N-(4-phenoxyphenyl)-1H,2H,3H-cyclopenta[b]quinolin-9-amine]
concentration withstood by resistant clones ([1]; after 210 days): 5.5 µM
TGF-β expression [6]: decreased expression of TGF-β
Selectivity HEK-293 cells [7]: >24.11
Selectivity THP-1 cells ([2]; 72 h incubation): >44.44
Selectivity THP-1 cells ([2]; 96 h incubation): >49.12
fold greater activity compared to the GLU treatment group ([8]; 10 mg/kg/day oral vs GLU 50 mg/kg/day i.p.): ~ 21 fold
parasite burden reduction in spleen [8, 20]: 99.95%
average number of amastigotes in the liver [8, 21]: 120 g⁻¹
average number of amastigotes in the spleen [8, 21]: 162 g⁻¹
activity against miltefosine resistant strain compared to wild-type [9]: no significant difference
histopathological findings, liver [10]: mild inflammatory infiltrate in the portal space and nodules in the parenchyma with the presence of giant cells
histopathological findings, spleen [10]: evident increase in macrophages in the red pulp with the formation of nodules
activity against miltefosine resistant strain compared to wild-type [11]: no significant difference
activity against amphotericin B resistant strain compared to wild-type [12]: no significant difference
IC50 [3]: 0.4 ± 0.38 µM
IC50 [13]: 4.26 ± 0.24 µM
fold difference in activity between L. donovani DD8 and LdBOB [13]: 10 fold
Selectivity THP-1 cells [13]: >11.49
IC50 ([14]; 24 h): 3080 ± 1110 nM
IC50 ([14]; 48 h): 690 ± 350 nM
activity against amphotericin B resistant strain compared to wild-type [15]: no significant difference
IC50 [17]: 4840 ± 830 nM
concentration at which no viable promastigotes were observed [5]: 1.66 µM

CCCCCCCCCCCCCCCCOP(=O)([O-])OCC[N+](C)(C)C [Miltefosine, miltefosine, reference compound]
concentration withstood by resistant clones ([1]; after 428 days): 40 µM
EC50 [18]: 2630 to 10600 nM
Selectivity HEK-293 cells [7]: 15.66
Selectivity THP-1 cells ([2]; 96 h incubation): >7.87
Selectivity THP-1 cells ([2]; 96 h incubation, listed as miltefosine): 7.87
IC50 [3]: 2.54 ± 0.57 µM
concentration at which no viable promastigotes were observed [5]: 6.66 µM

NC[C@@H]1O[C@H](O[C@H]2[C@@H](O)[C@H](O[C@@H]3[C@@H](O)[C@H](N)C[C@H](N)[C@H]3O[C@H]3O[C@H](CO)[C@@H](O)[C@H](O)[C@H]3N)O[C@@H]2CO)[C@H](N)[C@@H](O)[C@@H]1O [Paromomycin]
IC50 [19]: 158000 to 166000 nM

Meglumine Antimoniate [reference compound]
INF-γ expression ([6]; spleen samples): significant difference; also recorded: increased INF-γ (Th1) expression
parasite burden reduction in liver [8, 20]: 98.79%
parasite burden reduction in spleen [8, 20]: 99.21%
average number of amastigotes in the liver [8, 21]: 2530 g⁻¹
average number of amastigotes in the spleen [8, 21]: 12200 g⁻¹
